# TAAR1 ag: human TAAR1 agonists, primary screen, Fluo-8 calcium fluorescence, CHO RD-HGA16 cells | Trace amine-associated receptor 1 (Homo sapiens), Q96RJ0 | vehicle wells 0%, saturating PEA agonist 100% | activation, % at 3 µM | actives 0.99% (n = 360,000) | AID 624467, 2012;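 active = activation above the mean activation of all test compounds in the run plus 3 SD, cut at about 38% in these data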
# Target sequence (Q96RJ0 whole entry, looked up): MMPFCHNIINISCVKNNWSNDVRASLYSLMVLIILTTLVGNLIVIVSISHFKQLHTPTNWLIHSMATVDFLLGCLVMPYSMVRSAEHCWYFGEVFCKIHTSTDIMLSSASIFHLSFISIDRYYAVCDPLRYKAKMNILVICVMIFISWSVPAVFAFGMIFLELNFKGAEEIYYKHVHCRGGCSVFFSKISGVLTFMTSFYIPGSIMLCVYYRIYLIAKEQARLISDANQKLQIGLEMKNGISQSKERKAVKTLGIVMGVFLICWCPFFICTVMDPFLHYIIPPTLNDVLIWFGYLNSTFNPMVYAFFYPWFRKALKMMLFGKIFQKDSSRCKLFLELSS
#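 System: CHO-derived RD-HGA16 cells with stable Gα16 and human TAAR1. Times: 17-24 h plating, Fluo-8 75 min 37 °C, 30 min RT. Measured by: calcium-sensitive Fluo-8 signal, excitation 470-495, emission 515-575 nm. Read-out basis: % activation relative to PEA EC100 response. Control set: DMSO and PEA EC100. Repeats: no replicates (n 1).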
# NS3 helicase inh: inhibitors of HCV NS3 helicase, primary screen, biochemical, Cy5 molecular beacon fluorescence | Hepatitis C virus NS3 helicase | NS3 helicase DNA unwinding | inhibition, % at 10.9 µM | actives 0.56% (n = 290,000) | AID 1800, 2009;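 active = inhibition above the mean of all tested compounds plus 3 SD, set per campaign, cut at about 35% in these data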
#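 assay system = NS3 helicase fragment of HCV | buffer or medium = MOPS pH 6.5, MgCl2, DTT, Tween20, BSA | timing = 60 min unwinding reaction at 25 °C after ATP addition | signal = Cy5 beacon fluorescence read at start and 1 h | read-out basis = % inhibition of unwinding | control set = low DMSO, high thioflavine S at 110 µM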
# rCAG binder: binders of r(CAG) RNA repeats, primary screen, biochemical, fluorescence; r(CAG) RNA repeat, TO-PRO-1 dye displacement fluorescence; inhibition, % at 3 µM; actives 1.3% (n = 370,000); AID 651821, 2012;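 active = inhibition above the plate cutoff, the mean of all test compounds on that plate plus 3 SD, cut at about 35% in these data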;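 note: higher means more dye released from RNA so lower well fluorescence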
# TAAR1 antag: human TAAR1 antagonists, primary screen, Fluo-8 calcium fluorescence, CHO RD-HGA16 cells; inhibition, % at 3 µM; antagonist; Trace amine-associated receptor 1 (Homo sapiens), Q96RJ0; actives 1.5% (n = 360,000); AID 624466, 2012;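 active = inhibition above a per-plate cutoff, the mean inhibition of test compounds on that plate plus 3 SD, cut at about 49% in these data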
#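 Assay system: RD-HGA16 CHO cells with stable hTAAR1 and Gα16 / Reagent: EC80 β-phenethylamine stimulus / Doses: 3 µM, single point / Timing: dye loading 75 min at 37 °C, then 30 min room temperature / Measured by: Fluo-8 intracellular calcium dye fluorescence, real-time kinetic reads / Controls: vehicle wells and EC80 agonist wells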
# HCV core dimer: inhibitors of HCV core protein dimerization, primary screen, biochemical, TR-FRET, high-throughput; inhibition, % at 5 µM; actives 0.33% (n = 300,000); TR-FRET GST/Flag-core106 dimerization, 1536-well; AID 1899, 2009;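 active = inhibition above the mean of all tested compounds plus 3 SD, set per screening campaign, cut at about 45% in these data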
#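 System: GST-tagged and Flag-tagged HCV core protein residues 1-106 / Input: core106 proteins, GST 13.5 nM and Flag 17 nM / Buffer or medium: KF-containing HEPES buffer, pH 7.45, DTT, CHAPS, BSA / Probe or stimulus: Eu-anti-GST and XL665-anti-Flag labelled anti-tag antibodies / Schedule: 4 h, 22.5 °C incubation / Technique: TR-FRET 671 and 617 nm emission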
# TAAR1 ag confirm: human TAAR1 agonists, retest of hits, confirmation, Fluo-8 calcium fluorescence, CHO RD-HGA16 cells; shares compounds with TAAR1 ag; scaled: DMSO 0%, maximal phenethylamine 100%; activation, % at 3 µM; actives 82% (n = 2,400);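 active = activation above a cutoff set at the run's mean compound activation plus 3 SD, cut at about 39% in these data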
# Ga16 nonsel ag: nonselective calcium mobilization agonists, CHO-Ga16 cells, counter-screen for hTAAR1 agonist project, cell-based, fluorescence, CHO-Ga16 parental line | shares compounds with TAAR1 ag | Fluo-8 calcium fluorescence; normalized to maximal ATP response, DMSO zero | activation, % at 3 µM | actives 50% (n = 2,400) | AID 651787, 2012;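 active = activation above the run cutoff, the mean activation over all tested wells plus 3 SD, cut at about 12% in these data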
# TAAR1 desens: TAAR1 desensitization by agonist hits, confirmation, counter-screen for TAAR1 agonist project, cell-based, fluorescence, tachyphylaxis; AID 651951, 2012; actives 46% (n = 2,400); CHO RD-HGA16 hTAAR1, Fluo-8 calcium, beta-PEA response inhibition; inhibition, % at 3 µM; shares compounds with TAAR1 ag;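 active = inhibition above the run cutoff, the mean inhibition of all test compounds plus 3 SD, cut at about 49% in these data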;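 note: beta-PEA stimulus applied at its EC80; loss of beta-PEA calcium signal after compound pretreatment read as receptor desensitization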
# Ga16 nonsel ant: inhibition of ATP-evoked calcium response in CHO-Ga16 cells, counter-screen for TAAR1 agonist project, cell-based, fluorescence | shares compounds with TAAR1 ag | CHO-Ga16 ATP-induced calcium, Fluo-8 fluorescence | inhibition, % at 3 µM | actives 39% (n = 2,400) | AID 651952, 2012;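 active = inhibition above the plate's mean compound inhibition plus 3 SD, computed per plate, cut at about 22% in these data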
# Hits are given with their value; n = inactive; x = no result shown; ! = not active in a repeat. Only some compounds are listed: those with a hit (about 3.7% of all), similar ones and a draw of the others.
SMILES,TAAR1 ag,NS3 helicase inh,rCAG binder,TAAR1 antag,HCV core dimer,TAAR1 ag confirm,Ga16 nonsel ag,TAAR1 desens,Ga16 nonsel ant
Cc1cccc(-c2cc3nc(C)cc(N4CC(C)CC(C)C4)n3n2)c1 (configuration not stated),69.8,n,n,n,n,81.7,n,n,n
CCN(CC)c1ccc(/C=C/C(=O)C2C(=O)C=C(C)OC2=O)cc1 (configuration not stated),406.2,n,n,107.8,n,536.0,663.6,108.6,104.8
CCOc1ccc(NC(=O)N2CCc3ccccc3C2)cc1,50.7,n,n,n,n,54.2,n,n,n
CCCCCCC(=O)N(O)C1CC(=O)N(c2ccc(F)cc2)C1=O (configuration not stated),n,n,n,n,n,x,x,x,x
CN1CCN(C(=O)c2cnn3c(C(F)(F)F)cc(-c4cccs4)nc23)CC1,n,n,n,n,n,x,x,x,x
CCN(CC)S(=O)(=O)c1ccc2nc(NC(=O)c3ccco3)sc2c1,n,n,n,n,n,x,x,x,x
O=C(Nc1cccnc1)Nc1cccc(F)c1,52,n,n,n,n,78,n,54,n
O=C(NC1CCCCN(Cc2cccc(Cl)c2)C1=O)c1ccc(F)cc1 (configuration not stated),x,x,n,x,x,x,x,x,x
CC(C)[C@H](NC(=O)c1ccc(Cl)cc1Cl)C(=O)N1CCC[C@H]1C(=O)NCCc1ccccc1Cl,50,x,n,76,x,73,n,92,n
O=C(Cc1ccccc1)NC(NCCc1ccccc1)C(Cl)(Cl)Cl (configuration not stated),44,n,n,n,n,50,n,n,n
COC(=O)[C@]12C[C@H](CC(=O)N3CCC(c4ccccc4)CC3)C(=O)N(CCC3=CCCCC3)C1=C[C@H](C(C)C)O[C@@H]2C1CC1,x,x,n,x,x,x,x,x,x
Cc1ccc(OCC(=O)N/N=C\c2ccc(C)o2)c(C)c1,n,n,n,n,n,x,x,x,x
COC(=O)N1Cc2ccnnc2CC1c1ccccc1-c1ccccc1 (configuration not stated),n,x,n,n,x,x,x,x,x
COc1cccc(NC(=O)C2CCCN2C(=O)NCc2ccccc2)c1 (configuration not stated),x,x,n,x,x,x,x,x,x
CCC(c1nc2ccccc2[nH]1)n1c(-c2ccc3cc[nH]c3c2)nc2ccccc21 (configuration not stated),n,x,n,n,x,x,x,x,x
O=C(Nc1cccc2ccccc12)/C(=C/c1ccc([N+](=O)[O-])cc1)NC(=O)c1ccccc1,n,n,n,n,n,x,x,x,x
O=C(Nc1ccncc1)Nc1cccc(F)c1,92,n,n,n,x,104,12,84,n
CC(C)CNC(=O)OCc1cn(Cc2ccccc2)nn1,x,x,n,x,x,x,x,x,x
COc1cc(/C=N/Nc2ccc([N+](=O)[O-])cc2S(=O)(=O)N2CCOCC2)cc(OC)c1OC,n,n,n,n,n,x,x,x,x
Cc1cc(C)cc(NC(=O)N2CCN(Cc3nc4ccccc4c(=O)[nH]3)CC2)c1,x,x,n,x,x,x,x,x,x
CC1NC(=O)NC1CCCCCC(=O)NCCc1ccccc1 (configuration not stated),48,n,n,n,n,78,n,74,n
CC(O)[C@H]1CNCCN1CCc1cccc(F)c1 (some centres not stated),73.6,x,n,n,n,67.0,n,n,n
COC(=O)/C(=C/c1ccco1)NC(=O)c1ccccc1,n,n,n,n,n,x,x,x,x
O=C(Nc1nnc(-c2cccs2)o1)c1cccc(C(F)(F)F)c1,90,n,n,n,n,45,51,n,25
N/C(Cc1cccc2ccccc12)=N\OC(=O)c1ccccc1F,70,n,n,n,x,81,n,n,n
SMILES,TAAR1 ag,NS3 helicase inh,rCAG binder,TAAR1 antag,HCV core dimer,TAAR1 ag confirm,Ga16 nonsel ag,TAAR1 desens,Ga16 nonsel ant
COc1ccc(N2CCN(CCNS(=O)(=O)c3ccccc3[N+](=O)[O-])CC2)cc1,x,x,n,x,x,x,x,x,x
CC/C(=C(\c1ccccc1)c1ccc(OCCN(C)C)cc1)c1ccccc1,39.0!,x,n,n,n,46.5,41.9,n,37.8
COc1cccc(C(=O)CC(=O)C(=O)Nc2cccc([N+](=O)[O-])c2C)c1,60,n,n,n,n,120,75,77,41
COC(=O)[C@]12CCCCC=C1N(Cc1ccc(OC)cc1)C(=O)[C@@H]2CC(=O)NCCC(C)C,x,x,n,x,x,x,x,x,x
O=[N+]([O-])c1ccc(NC(=S)NCCc2ccccc2)cc1,n,n,n,n,n,x,x,x,x
O=C(OC12CCCN(C1)/C(=C/c1ccccc1)C2)c1cccc(F)c1 (configuration not stated),x,x,n,x,x,x,x,x,x
O=C(COC(=O)/C=C/c1cccs1)Nc1ccc(Cl)cc1F,59,x,n,74,x,n,n,n,n
CCCNC(=O)N1[C@@H](CO)[C@H](c2ccc(C3=CCCC3)cc2)[C@@H]1CN(CC)S(=O)(=O)c1ccccc1[N+](=O)[O-],x,x,n,x,x,x,x,x,x
CCOC(=O)C(NCCc1ccc(F)cc1)(NC(=O)CC)C(F)(F)F (configuration not stated),51,n,n,n,n,64,n,n,n
O=C(COC(=O)c1cc(Br)ccc1O)Nc1ccc2c(c1)OCO2,75.4,x,n,70.2,x,43.7,35.6,n,40.1
O=C(CCc1ccccc1)N[C@H]1[C@H](OC(=O)c2ccco2)CCC[C@@]12C(=O)N(Cc1ccccc1)c1ccccc12,x,x,n,x,x,x,x,x,x
S=c1[nH]nc(-c2ccco2)n1/N=C/c1cccs1,n,n,n,n,n,x,x,x,x
Cc1ccc(C(C)NC(=O)/C(C#N)=C\c2c(C)[nH]c3ccccc23)cc1 (configuration not stated),63,n,n,n,n,59,33,n,39
COc1cc(/C=N/NC(=O)c2cc(-c3ccco3)nc3ccccc23)cc(OC)c1O,n,n,n,n,n,x,x,x,x
